The values below come from ChEMBL document CHEMBL1137338, “Effects of substitution on 9-(3-bromo-4-fluorophenyl)-5,9-dihydro-3H,4H-2,6-dioxa-4- azacyclopenta[b]naphthalene-1,8-dione, a dihydropyridine ATP-sensitive potassium channel opener” (J Med Chem, 2006).

By EC50 is commonly meant the concentration giving half of the maximal effect.

SMILES strings stand for the structures.

For test [1], the target named is T1, Sulfonylurea receptor 2, Kir6.2 (Homo sapiens, UniProt O60706+Q14654). Description: Activity against pig bladder KATP channel opening assessed as ability to relax spontaneous bladder contraction. Format: functional, Sus scrofa. The following applies: target entry is the homologue from another species. The method in brief: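 Spontaneously contracting detrusor strips were taken from near the trigonal region of Landrace pig bladder. Increasing concentrations of test agent were applied, and the reduction in area under the curve (AUC) of the spontaneous contractions was measured.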

The target of test [2] is T1, Sulfonylurea receptor 2, Kir6.2. Description: (§1) Activity against pig bladder KATP channel opening assessed as ability to relax field-stimulated pig detrusor. Format: functional, Sus scrofa. The settings on record: target entry is the homologue from another species.
The target is the same in test [3]. Description: (§2) Ability to open human urinary bladder Kir6.2 channel containing SUR2B in Ltk cells by FLIPR assay. Format: functional, cell-based. The method in brief:
(§3)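 Ltk- cells stably transfected with the Kir6.2/SUR2B exon 17- splice variant. Membrane potential was followed with DiBAC dye in a 96-well cell-based kinetic fluorescence (FLIPR) assay. The highest concentration tested was 10 µM. Each compound's maximal fluorescence response was expressed as % of the response to the reference opener.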

In test [4] the target is T2, Sulfonylurea receptor 2, Kir6.2 (Homo sapiens) (UniProt Q14654+O60706). Description: Activity against pig bladder KATP channel opening assessed as ability to relax field-stimulated pig detrusor relative to P1075. The following applies: Sus scrofa; target entry is the homologue from another species. The format is functional.
Test [5] addresses T2, Sulfonylurea receptor 2, Kir6.2 (Homo sapiens). Description: Activity against pig bladder KATP channel opening assessed as ability to relax spontaneous bladder contraction relative to P1075. The format is functional. The settings on record: Sus scrofa; target entry is the homologue from another species.
The target is the same in test [6]. Description: Ability to open human urinary bladder Kir6.2 containing SUR2B in Ltk cells by FLIPR assay relative to P1075. Format: functional, cell-based. The method in brief:
as §3

For test [7] the target is unchanged. The description is as §1. The settings on record: Sus scrofa; filed as agonist; target entry is the homologue from another species. Format: functional.
Test [8] has the same target. Described as §2. Format: functional, cell-based. The settings on record: filed as partial agonist. The gist of the method: as §3

T1 sequence (Q14654 whole entry): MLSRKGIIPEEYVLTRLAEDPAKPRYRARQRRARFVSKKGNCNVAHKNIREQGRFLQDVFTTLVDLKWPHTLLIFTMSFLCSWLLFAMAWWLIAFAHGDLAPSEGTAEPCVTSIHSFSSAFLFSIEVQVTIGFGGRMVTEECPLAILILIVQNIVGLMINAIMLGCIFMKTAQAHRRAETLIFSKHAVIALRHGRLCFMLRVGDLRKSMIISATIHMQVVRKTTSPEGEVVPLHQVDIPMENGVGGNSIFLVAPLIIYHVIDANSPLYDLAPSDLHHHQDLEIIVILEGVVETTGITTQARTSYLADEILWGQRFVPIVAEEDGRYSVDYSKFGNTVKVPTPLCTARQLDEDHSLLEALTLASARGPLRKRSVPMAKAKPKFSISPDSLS
T1 sequence (O60706 whole entry): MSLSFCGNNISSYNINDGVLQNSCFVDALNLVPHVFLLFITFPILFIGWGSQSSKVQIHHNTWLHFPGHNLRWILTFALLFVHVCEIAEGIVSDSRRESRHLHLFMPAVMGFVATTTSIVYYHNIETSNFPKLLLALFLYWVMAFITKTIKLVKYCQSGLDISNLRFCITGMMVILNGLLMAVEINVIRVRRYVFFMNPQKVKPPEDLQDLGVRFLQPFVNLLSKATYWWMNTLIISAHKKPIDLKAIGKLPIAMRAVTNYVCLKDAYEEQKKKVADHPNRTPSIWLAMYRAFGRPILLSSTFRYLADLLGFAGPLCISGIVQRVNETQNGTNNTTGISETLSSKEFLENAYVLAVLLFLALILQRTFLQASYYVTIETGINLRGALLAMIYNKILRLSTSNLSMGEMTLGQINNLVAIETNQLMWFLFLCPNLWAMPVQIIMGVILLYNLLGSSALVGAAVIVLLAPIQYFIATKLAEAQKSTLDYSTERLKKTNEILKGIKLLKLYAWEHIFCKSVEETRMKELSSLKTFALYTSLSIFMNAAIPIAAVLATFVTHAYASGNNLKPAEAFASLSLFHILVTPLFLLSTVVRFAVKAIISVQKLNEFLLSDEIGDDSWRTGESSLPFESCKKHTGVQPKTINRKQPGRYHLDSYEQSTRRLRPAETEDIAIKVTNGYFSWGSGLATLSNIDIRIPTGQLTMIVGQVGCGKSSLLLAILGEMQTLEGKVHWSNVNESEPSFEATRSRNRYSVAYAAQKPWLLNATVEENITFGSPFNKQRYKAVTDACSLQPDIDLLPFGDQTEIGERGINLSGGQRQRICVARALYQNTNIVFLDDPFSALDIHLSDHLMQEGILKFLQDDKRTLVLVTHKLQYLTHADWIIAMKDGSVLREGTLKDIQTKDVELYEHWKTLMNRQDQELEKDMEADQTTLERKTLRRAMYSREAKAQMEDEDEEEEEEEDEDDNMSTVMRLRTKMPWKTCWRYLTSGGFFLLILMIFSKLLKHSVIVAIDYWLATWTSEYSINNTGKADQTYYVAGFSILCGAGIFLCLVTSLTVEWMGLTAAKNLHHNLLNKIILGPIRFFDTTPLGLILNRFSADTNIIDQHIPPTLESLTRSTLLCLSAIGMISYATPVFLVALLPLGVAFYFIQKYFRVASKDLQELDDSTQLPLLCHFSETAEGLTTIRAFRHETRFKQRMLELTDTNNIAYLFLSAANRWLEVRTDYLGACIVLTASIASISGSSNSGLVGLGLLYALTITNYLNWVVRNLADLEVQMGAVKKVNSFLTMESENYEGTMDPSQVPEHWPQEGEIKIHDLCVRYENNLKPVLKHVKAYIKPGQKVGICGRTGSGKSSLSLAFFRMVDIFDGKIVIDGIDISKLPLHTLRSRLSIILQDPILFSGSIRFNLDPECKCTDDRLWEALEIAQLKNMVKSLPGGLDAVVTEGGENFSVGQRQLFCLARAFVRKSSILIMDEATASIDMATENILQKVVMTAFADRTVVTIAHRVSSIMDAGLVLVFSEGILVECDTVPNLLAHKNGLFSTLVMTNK

Turning to `CCC(C)(C)NC(=NC#N)Nc1cccnc1`, the concentration for a half-maximal effect (EC50) in test [1] was 0.0219 µM; in test [2], 0.0851 µM; in test [3], 0.0525 µM.
On to `CCc1cc(C#N)ccc1Nc1c(N[C@H](C)C(C)(C)C)c(=O)c1=O`, for which the Efficacy worked out at 94% in test [4], 100% in test [5] and 71% in test [6]. For the same compound, the concentration giving a half-maximal response (EC50) was 0.102 µM in test [1], 0.676 µM in test [2] and 2.34 µM in test [3].
In the case of `O=C1COCC2=C1[C@@H](c1ccc(F)c(Br)c1)C1=C(COC1=O)N2`, the figures for the Efficacy in test [4] and in test [6] were 95% and 107%, respectively. For the same compound, the concentration giving a half-maximal response (EC50) in test [2] is 0.589 µM; in test [3], 0.0631 µM.
The matching figures for `O=C1COCC2=C1C(c1ccc(F)c(Br)c1)C1=C(O)COCC1=N2` (stereo unspecified): 97%, 87%, 0.126 µM and 0.0275 µM.
For `CCC(C)(C)/N=C(\NC#N)Nc1cccnc1`, the results for the Efficacy in test [4], in test [5] and in test [6] were 99%, 100% and 101%, respectively.
Take `C[C@](O)(C(=O)Nc1ccc(C(=O)c2ccccc2)cc1)C(F)(F)F`: the Efficacy was determined as 99% in test [4], 100% in test [5] and 100% in test [6].
As to `CCC[C@H]1OC(O)=C2C1=NC1=C(C(=O)COC1)[C@H]2c1ccc(F)c(Br)c1` (racemic), the Efficacy turned out to be 90% in test [4] and 36% in test [6]. The Activity result was “Agonist” in test [7] and “Partial agonist” in test [8].
Consider `CC[C@H]1OC(O)=C2C1=NC1=C(C(=O)COC1)[C@H]2c1ccc(F)c(Br)c1` (racemic), for which the values for the Efficacy in test [4] and in test [6] were 88% and 40%, respectively. Also, the Activity result is “Agonist” in test [7] and “Partial agonist” in test [8].
For `CC[C@H]1OCC(O)=C2C1=NC1=C(C(=O)COC1)[C@H]2c1ccc(Cl)c(Cl)c1` (racemic), the Activity entry in test [8] was “Partial agonist”. This compound yielded an Efficacy in test [6] of 58%.
In the case of `CC[C@H]1OCC(O)=C2C1=NC1=C(C(=O)COC1)[C@H]2c1ccc(F)c(Br)c1` (racemic), in test [8], the Activity result was “Partial agonist”. The Efficacy in test [6] was found to be 30%.
The matching figures for `CC[C@H]1OCC(O)=C2C1=NC1=C(C(=O)COC1)[C@H]2c1ccc(F)c(Cl)c1` (racemic): “Partial agonist” and 30%.
`CC(C)[C@@H]1OC(O)=C2C1=NC1=C(C(=O)COC1)[C@H]2c1ccc(F)c(Br)c1` (relative stereo): the Efficacy in test [4] came to 97%. In addition, the EC50 is 1.2 µM in test [2] and greater than 10 µM in test [3].
Turning to `CC(C)C[C@@H]1OC(O)=C2C1=NC1=C(C(=O)COC1)[C@H]2c1ccc(F)c(Br)c1` (relative stereo), the Efficacy in test [4] is 74%; in test [6] it was 83%. In addition, the EC50 in test [2] is 0.129 µM; in test [3], 0.0275 µM.
On to `O=C1COCC2=C1[C@@H](c1ccc(F)c(Br)c1)C1=C(O)O[C@@H](c3ccccc3)C1=N2` (relative stereo), for which the Efficacy in test [4] is 91%; in test [6], 68%. Moreover, the values for the EC50 in test [2] and in test [3] were 1.29 µM and 0.257 µM, respectively.
As for `CC[C@H]1OC(O)=C2C1=NC1=C(C(=O)CSC1)[C@H]2c1ccc(F)c(Br)c1` (relative stereo), the Efficacy was determined as 100% in test [4] and 15% in test [6]. The figures for the Activity result in test [7] and in test [8] were “Agonist” and “Partial agonist”, respectively.
Consider `CC1(C)Oc2ccc(C#N)cc2[C@H](N2CCCC2=O)[C@H]1O` (single isomer, unassigned), for which the values for the Efficacy in test [4], in test [5] and in test [6] were 99%, 100% and 83%, respectively.
In the case of `O=C1COCC2=C1C(c1ccc(F)c(Br)c1)C1=C(O)OCC1=N2` (stereo in doubt; 6b) [listing 1 of 2 here], the half-maximal effective concentration (EC50) in test [1] is 0.000676 µM; in test [2], 0.214 µM; in test [3] it was 0.0372 µM.
On to `O=C1COCC2=C1C(c1ccc(F)c(Br)c1)C1=C(O)OCC1=N2` (stereo in doubt; 6b) [listing 2 of 2 here], for which the Efficacy in test [4] was 88%; in test [5], 100%; in test [6] it was 101%.
Consider `C[C@@H]1OCC2=C(C1=O)[C@@H](c1ccc(F)c(Br)c1)C1=C(O)OCC1=N2` (stereo in doubt; 7a), for which, in test [8], the Activity result is “Partial agonist”. Further, the Efficacy in test [6] was 17%.
`C[C@@H]1OCC2=C(C1=O)[C@H](c1ccc(F)c(Br)c1)C1=C(O)OCC1=N2` (stereo in doubt; 8a): the Activity result in test [8] was “Partial agonist”. The Efficacy in test [6] was found to be 15%.
With `C[C@@H]1OCC2=C(C1=O)[C@H](c1ccc(F)c(Br)c1)C1=C(O)OCC1=N2` (stereo in doubt; 8b), in test [8], the Activity entry is “Partial agonist”. Besides, the Efficacy in test [6] worked out at 16%.
On to `CC[C@H]1OC(O)=C2C1=NC1=C(C(=O)COC1)[C@H]2c1ccc(F)c(Br)c1` (stereo in doubt; 21b) [listing 1 of 2 here], for which the EC50 in test [1] was 0.0191 µM; in test [2], 0.282 µM; in test [3], 0.17 µM.
Consider `CC[C@H]1OC(O)=C2C1=NC1=C(C(=O)COC1)[C@H]2c1ccc(F)c(Br)c1` (stereo in doubt; 21b) [listing 2 of 2 here], for which the Efficacy was 77% in test [4], 96% in test [5] and 46% in test [6]. Further, the Activity result in test [8] is “Partial agonist”.
Regarding `CCC[C@H]1OC(O)=C2C1=NC1=C(C(=O)COC1)[C@H]2c1ccc(F)c(Br)c1` (stereo in doubt; 23b), the Efficacy was determined as 34% in test [4], 99% in test [5] and 45% in test [6]. For the same compound, in test [8], the Activity result was “Partial agonist”.
Consider `CCCC[C@H]1OC(O)=C2C1=NC1=C(C(=O)COC1)[C@H]2c1ccc(F)c(Br)c1` (stereo in doubt; 29b) [listing 1 of 2 here], for which the concentration for a half-maximal effect (EC50) in test [1] was 0.331 µM; in test [2], 1.66 µM; in test [3] it was 0.851 µM.
For `CCCC[C@H]1OC(O)=C2C1=NC1=C(C(=O)COC1)[C@H]2c1ccc(F)c(Br)c1` (stereo in doubt; 29b) [listing 2 of 2 here], the Efficacy in test [4] was determined as 51%; in test [5], 100%; in test [6] it was 68%.
As to `CC(C)C[C@H]1OC(O)=C2C1=NC1=C(C(=O)COC1)[C@H]2c1ccc(F)c(Br)c1` (stereo in doubt; 31b), the figures for the EC50 in test [2] and in test [3] were 0.102 µM and 10 µM, respectively.
In the case of `CC[C@H]1OC(O)=C2C1=NC1=C(C(=O)C(C)(C)OC1)[C@H]2c1ccc(F)c(Br)c1` (stereo in doubt; 36b), in test [8], the Activity entry was “Partial agonist”. For the same compound, in test [6], the Efficacy amounted to 34%.
As for `CCC[C@H]1OC(O)=C2C1=NC1=C(C(=O)COC1)[C@H]2c1ccc(F)c(Cl)c1` (stereo in doubt; 39b) [listing 1 of 2 here], the values for the EC50 in test [2] and in test [3] were 0.129 µM and 0.0912 µM, respectively.
For `CCC[C@H]1OC(O)=C2C1=NC1=C(C(=O)COC1)[C@H]2c1ccc(F)c(Cl)c1` (stereo in doubt; 39b) [listing 2 of 2 here], the Efficacy in test [4] stood at 66%; in test [6], 39%. Further, the Activity result in test [8] is “Partial agonist”.
As to `CCC[C@H]1OC(O)=C2C1=NC1=C(C(=O)COC1)[C@H]2c1ccc(F)c(I)c1` (stereo in doubt; 41b), the EC50 in test [2] was 0.229 µM; in test [3] it was 0.0269 µM.
For `CC[C@H]1OCC(O)=C2C1=NC1=C(C(=O)COC1)[C@H]2c1ccc(F)c(Br)c1` (stereo in doubt; 71a) [listing 1 of 2 here], the EC50 in test [1] was 0.129 µM; in test [2] it was 2.04 µM; in test [3], 0.17 µM.
Turning to `CC[C@H]1OCC(O)=C2C1=NC1=C(C(=O)COC1)[C@H]2c1ccc(F)c(Br)c1` (stereo in doubt; 71a) [listing 2 of 2 here], the Efficacy stood at 54% in test [4], 98% in test [5] and 40% in test [6]. Moreover, the Activity result in test [8] was “Partial agonist”.
Consider `CC[C@H]1OCC(O)=C2C1=NC1=C(C(=O)COC1)[C@H]2c1ccc(Cl)c(Cl)c1` (stereo in doubt; 74b) [listing 1 of 2 here], for which the half-maximal effective concentration (EC50) in test [1] was 0.055 µM; in test [2], 2.29 µM; in test [3], 0.17 µM.
In the case of `CC[C@H]1OCC(O)=C2C1=NC1=C(C(=O)COC1)[C@H]2c1ccc(Cl)c(Cl)c1` (stereo in doubt; 74b) [listing 2 of 2 here], the figures for the Efficacy in test [4], in test [5] and in test [6] were 41%, 92% and 57%, respectively. Moreover, in test [8], the Activity entry is “Partial agonist”.
Take `CC[C@H]1OCC(O)=C2C1=NC1=C(C(=O)COC1)[C@H]2c1ccc(Br)c(Cl)c1` (stereo in doubt; 76b) [listing 1 of 2 here]: the EC50 in test [1] was 0.245 µM; in test [2] it was 13.5 µM; in test [3], 0.245 µM.
Take `CC[C@H]1OCC(O)=C2C1=NC1=C(C(=O)COC1)[C@H]2c1ccc(Br)c(Cl)c1` (stereo in doubt; 76b) [listing 2 of 2 here]: the Efficacy in test [4] came out at 38%; in test [5] it was 97%; in test [6], 37%. Moreover, the Activity entry in test [8] was “Partial agonist”.
